Compound activity (PubChem)
B2AR ag: agonists of human beta-2 adrenergic receptor inducing internalization | Am2.2-beta2AR cells, FAP receptor internalization, flow cytometry | response, % (concentration not given with the values) | actives 0.43% (n = 340,000) | P07550;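 active = response above a set limit, near 3 SD of response in nonfluorescent compounds, cut at about 42% in these data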
MC4R antagonist: antagonists of human melanocortin 4 receptor (MC4R) | P32245 | MC4R-expressing cells, MTII-stimulated cAMP, LANCE TR-FRET | inhibition, % at 6.5 µM | actives 0.48% (n = 360,000) | AID 540295;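 active = inhibition above its plate's cutoff, the mean of tested wells on that plate plus 3 SD, cut at about 29% in these data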
Target sequence (P32245 whole entry, looked up): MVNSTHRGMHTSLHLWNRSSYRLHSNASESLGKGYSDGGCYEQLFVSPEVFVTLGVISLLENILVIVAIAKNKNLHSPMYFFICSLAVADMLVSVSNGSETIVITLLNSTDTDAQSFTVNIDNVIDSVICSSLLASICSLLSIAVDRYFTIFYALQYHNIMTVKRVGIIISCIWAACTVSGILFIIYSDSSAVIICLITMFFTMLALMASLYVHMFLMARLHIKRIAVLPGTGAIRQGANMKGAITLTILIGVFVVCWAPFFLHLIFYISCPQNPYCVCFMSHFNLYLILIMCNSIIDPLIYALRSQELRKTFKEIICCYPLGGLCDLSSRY
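Material: human MC4R-expressing U2OS cells. Probe or stimulus: Melanotan II challenge. Dosing: 6.5 µM single dose. Times: 30-min compound, 1-h challenge, 1-h detection, room temperature. Technique: TR-FRET with Eu-cAMP and labeled anti-cAMP, 671 nm. Replication: singlicate.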
PfG6PD inh: PfG6PD (Plasmodium falciparum) enzyme inhibition; AID 504690; inhibition, % at 20 µM; PfGluPho enzyme, NADPH resazurin-diaphorase fluorescence; actives 0.78% (n = 350,000);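 active = inhibition reaching at least a set limit at 20 µM in the primary screen, cut at about 59% in these data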
MC4R ag barr: agonists of human melanocortin 4 receptor (MC4R) beta-arrestin; U2OS MC4R beta-arrestin complementation, luminescence; percent of melanotan II response, DMSO zero; activation, % at 8.9 µM; actives 0.98% (n = 360,000); AID 540308;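 active = activation above a per-plate cutoff, the mean activation of sample wells on that plate plus 3 SD, cut at about 8% in these data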
ABHD5-PLIN5 inh: blocks binding of human ABHD5 to perilipin-5 | actives 0.78% (n = 360,000) | inhibition, % at 4 µM | AID 602281 | Split G. princeps luciferase complementation, luminescence, 4 h;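 active = inhibition above the mean inhibition across every tested compound plus 3 SD, cut at about 22% in these data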
PfG6PD confirm: confirmation of Plasmodium falciparum G6PD inhibitors; inhibition, % at 20 µM; AID 504753; actives 34% (n = 2,400); recombinant PfGluPho, NADPH-diaphorase-resazurin fluorescence; shares compounds with PfG6PD inh;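 active = inhibition of at least 50% at 20 µM in any single replicate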
Diaphorase 10uM: inhibits diaphorase or oxidizes, flagging false PfG6PD hits; shares compounds with PfG6PD inh; diaphorase-coupled resazurin reduction, fluorescence, NADPH 10 uM; inhibition, % at 20 µM; actives 39% (n = 820); AID 504862;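 active = average inhibition reaching 50% or more with the compound at 20 µM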;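 also: resorufin red fluorescence formed as diaphorase reduces resazurin using NADPH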
Diaph ctr 30uM: diaphorase inhibition or oxidation at 30 uM NADPH; shares compounds with PfG6PD inh; Diaphorase/resazurin coupled assay, resorufin fluorescence; inhibition, % at 20 µM; actives 29% (n = 820); AID 504863;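 active = inhibition averaging 50% or more, tested at 20 µM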
ABHD5-PLIN5 conf: ABHD5-PLIN5 interaction inhibition, confirmed | shares compounds with ABHD5-PLIN5 inh | biochemical ABHD5-PLIN5 interaction, luminescence | inhibition, % at 4 µM | actives 67% (n = 2,200) | AID 651612; in the data active = inhibition above about 23%
HNF4 split-luc: counter-screen for ABHD5-PLIN5 inhibitors: HNF4 split-luciferase; shares compounds with ABHD5-PLIN5 inh; HNF4 dimerization, luminescence, biochemical; inhibition, % at 4 µM; actives 77% (n = 2,200); AID 651674;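 active = mean inhibition across replicate wells exceeding the computed hit threshold, cut at about 13% in these data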;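 also: light from luciferase halves that rejoin when HNF4 fusion proteins dimerize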
Of the large screens only hits and unclear results are named; the others gave an inactive call (follow-up assays come after a bar, where shown). Hits are enriched below; roughly 3% of the tested compounds scored in any of these assays.

COc1cc([N+](=O)[O-])ccc1NC(=O)C[n+]1ccccc1	none
COc1cc2nc(SCc3ccc(Cl)cc3Cl)n(Cc3cccs3)c(=N)c2cc1OC	none
O=C(Cn1sc2ccccc2c1=O)Nc1ccc(Br)cc1	PfG6PD inh 123.0, ABHD5-PLIN5 inh 65.0 (no result: B2AR ag) | PfG6PD confirm 90.8 | Diaphorase 10uM inactive | Diaph ctr 30uM inactive | ABHD5-PLIN5 conf 81.3 | HNF4 split-luc 118.0
CN(CCO)c1cc(Sc2nc3ccccc3s2)c2nonc2c1[N+](=O)[O-]	B2AR ag 99.2, PfG6PD inh 87.8, ABHD5-PLIN5 inh 48.8 | PfG6PD confirm 69.7 | Diaphorase 10uM inactive | Diaph ctr 30uM inactive | ABHD5-PLIN5 conf 80.3 | HNF4 split-luc 114.2
O=C(Cn1sc2ccccc2c1=O)Nc1ccc(F)cc1	PfG6PD inh 125.0, ABHD5-PLIN5 inh 58.4 (no result: B2AR ag) | PfG6PD confirm 106.4 | Diaphorase 10uM inactive | Diaph ctr 30uM inactive | ABHD5-PLIN5 conf 68.8 | HNF4 split-luc 115.2
O=C(C[n+]1cc(-c2ccc(Cl)cc2)n2c1CCC2)Nc1nc(-c2ccc(F)cc2)cs1	none
O=C(Cn1sc2ccccc2c1=O)Nc1ccc(Cl)cc1	PfG6PD inh 125.4, ABHD5-PLIN5 inh 62.2 (no result: B2AR ag) | PfG6PD confirm 95.8 | Diaphorase 10uM inactive | Diaph ctr 30uM inactive | ABHD5-PLIN5 conf 83.1 | HNF4 split-luc 118.2
